# In the library only some 1.9% were active in any assay of this set; here they are far more common.
# ZTA counter = counter-screen for EBNA-1 inhibitors: inhibitors of Epstein-Barr virus ZTA | ZTA-DNA binding, fluorescence polarization | inhibition, % at 11 µM | hit rate 0.15% among 320,000; in the data active = inhibition above about 33%
# Target sequence (P03206 whole entry, looked up): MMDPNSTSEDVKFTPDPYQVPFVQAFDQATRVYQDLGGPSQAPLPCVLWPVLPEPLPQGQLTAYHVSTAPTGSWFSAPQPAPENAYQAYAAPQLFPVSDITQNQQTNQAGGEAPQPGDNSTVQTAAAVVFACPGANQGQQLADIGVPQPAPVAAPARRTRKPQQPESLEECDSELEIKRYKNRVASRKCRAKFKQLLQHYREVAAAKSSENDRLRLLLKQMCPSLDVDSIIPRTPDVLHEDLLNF
# NS3 helicase inh = inhibitors of HCV NS3 helicase, primary screen, biochemical, Cy5 molecular beacon fluorescence. Hepatitis C virus NS3 helicase. NS3 helicase DNA unwinding. inhibition, % at 10.9 µM. hit rate 0.56% among 290,000;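 active = inhibition above the mean of all tested compounds plus 3 SD, set per campaign, cut at about 35% in these data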;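 note: 0% = DMSO wells and 100% = thioflavine S control wells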
#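 assay system = NS3 helicase fragment of HCV | buffer or medium = MOPS pH 6.5, MgCl2, DTT, Tween20, BSA | timing = 60 min unwinding reaction at 25 °C after ATP addition | signal = Cy5 beacon fluorescence read at start and 1 h | read-out basis = % inhibition of unwinding | control set = low DMSO, high thioflavine S at 110 µM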
# EBNA-1 inh = EBNA-1 DNA-binding inhibitors, primary screen, biochemical, fluorescence polarization | inhibition, % at 14.8 µM | hit rate 0.34% among 300,000; in the data active = inhibition above about 28%
# HCV core dimer = inhibitors of HCV core protein dimerization, primary screen, biochemical, TR-FRET, high-throughput | inhibition, % at 5 µM | TR-FRET GST/Flag-core106 dimerization, 1536-well | AID 1899, 2009 | hit rate 0.33% among 300,000;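 active = inhibition above the mean of all tested compounds plus 3 SD, set per screening campaign, cut at about 45% in these data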
#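 assay system = GST-tagged and Flag-tagged HCV core protein residues 1-106 | controls = unlabelled core106 and no-GST-core106 wells | incubation = compound-protein-antibody incubation 4 h at 22.5 °C | probe or stimulus = Eu donor and XL665 acceptor anti-tag antibodies | read-out = % inhibition based on acceptor/donor emission ratio | signal = TR-FRET 671 and 617 nm emission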
# PP1 inh = PP1-alpha phosphatase inhibitors, primary screen, counter-screen for PP5 inhibitor project, biochemical, fluorescence, OMFP substrate, single point | inhibition, % at 6.7 µM | purified PP1alpha | hit rate 0.9% among 320,000 | Serine/threonine-protein phosphatase PP1-alpha catalytic subunit (Homo sapiens), P62136 | AID 2235, 2010;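 active = inhibition above the mean inhibition of all tested compounds plus 3 SD, computed separately for each screening campaign, cut at about 15% in these data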
# Target sequence (P62136 whole entry, looked up): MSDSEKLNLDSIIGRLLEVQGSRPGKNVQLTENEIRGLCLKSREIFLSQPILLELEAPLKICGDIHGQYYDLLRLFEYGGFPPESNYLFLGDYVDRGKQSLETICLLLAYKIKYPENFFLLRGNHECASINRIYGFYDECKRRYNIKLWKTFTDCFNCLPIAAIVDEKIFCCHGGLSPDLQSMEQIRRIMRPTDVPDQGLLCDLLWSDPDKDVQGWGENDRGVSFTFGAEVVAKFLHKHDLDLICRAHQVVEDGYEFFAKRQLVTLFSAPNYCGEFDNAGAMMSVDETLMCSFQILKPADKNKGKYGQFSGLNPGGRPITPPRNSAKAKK
# EBNA-1 confirm = EBNA-1 DNA-binding inhibitors, retest, confirmation, biochemical, fluorescence polarization, triplicate; shares compounds with EBNA-1 inh; Recombinant EBNA-1 DBD, Cy5-DNA fluorescence polarization; inhibition, % at 14.8 µM; hit rate 35% among 830;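 active = mean inhibition across replicates above a set limit taken from the earlier primary screen, cut at about 28% in these data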;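 note: plate controls were EBNA-1 protein with DMSO for no effect and wells lacking EBNA-1 for full effect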
# ZTA counter trip = EBV Zta DNA binding inhibitors, counter-screen for EBNA-1 inhibitor project, biochemical, fluorescence polarization, triplicate | inhibition, % at 11.1 µM | AID 2328, 2010 | 830 tested, under 10 active | shares compounds with EBNA-1 inh | Zta-ZRE DNA binding, Cy5 fluorescence polarization;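 active = mean inhibition over triplicates above a set limit taken from the primary EBNA-1 screen, cut at about 37% in these data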;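 note: purified full length Zta protein with Cy5 labeled ZRE DNA probe; 0% = Zta with DMSO and 100% = wells lacking Zta protein; inhibitors lower polarization by freeing the labeled DNA probe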
# Zta DNA confirm = EBV Zta binding to ZRE DNA, inhibitors, confirmation, biochemical, fluorescence polarization, triplicate; AID 2361, 2010; shares compounds with ZTA counter; inhibition, % at 11.1 µM; hit rate 30% among 320;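 active = mean inhibition across triplicate runs above the hit threshold derived for the original primary screen, cut at about 33% in these data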;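 note: 0% = Zta with DMSO and 100% = wells lacking Zta protein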
# EBNA1 counter = EBNA-1 DNA-binding inhibition, counter-screen for ZTA inhibitor project, biochemical, fluorescence polarization. shares compounds with ZTA counter. AID 2362, 2010. 320 tested, under 10 active. inhibition, % at 14.8 µM; call rule not given here
# PP1 confirm = PP1 phosphatase inhibitors, confirmation, biochemical, fluorescence, OMFP substrate, triplicate; shares compounds with PP1 inh; purified PP1alpha; inhibition, % at 6.7 µM; hit rate 52% among 1,900; AID 2358, 2010;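 active = mean PP1 inhibition above a set limit taken from the earlier primary screen, cut at about 15% in these data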
# PP5 inh counter = PP5 phosphatase inhibition by PP1 hits, confirmation, counter-screen for PP1 inhibitor project, biochemical, fluorescence, triplicate; shares compounds with PP1 inh; purified PP5c, OMFP fluorescence; inhibition, % at 6.7 µM; hit rate 4% among 1,900; AID 2360, 2010;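 active = mean PP5 inhibition over triplicate wells above about 9.5% taken from the earlier PP1 screen, limit read from the data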
# * = called active by the depositor; nt = no result shown; + = active, no number.
SMILES,ZTA counter,NS3 helicase inh,EBNA-1 inh,HCV core dimer,PP1 inh,Zta DNA confirm,EBNA1 counter,others
CC(=O)c1ccc(NC(=O)CSc2ccc(-c3ccc4c(c3)OCO4)nn2)cc1,9,0,5,-14,1,nt,nt,
CCc1ccccc1NC(=S)N=Nc1c(O)n(C)c2ccc(S(=O)(=O)N3CCOCC3)cc12,-3,0,49*,28,1,nt,nt,EBNA-1 confirm=-6;ZTA counter trip=-1
CCCCn1c(=O)[nH]c(=O)c2c1nc(-c1ccc(OCC)cc1)n2CC,-9,-9,-10,5,-3,nt,nt,
COc1ccc(-n2ncc3c2CC(C)(C)CC3NC(=O)C2=CC(=O)CC(C)(C)O2)cc1 (stereo not given),-8,-3,-14,-2,-2,nt,nt,
O=C(N/N=C/c1ccc([N+](=O)[O-])cc1)c1ccc(COc2ccccc2-c2ccccc2)cc1,-26,4,-8,26,-3,nt,nt,
COc1ccc(S(=O)(=O)Nc2cccc(C)n2)c2ccccc12,34*,-10,6,3,-2,6,-4,
CCOc1ccc(S(=O)(=O)N2CCOCC2)cc1NC(=O)CSCc1c(C)noc1C,-4,nt,-10,-8,-3,nt,nt,
Clc1ccc(OCCSc2ncccn2)c(Br)c1,106*,0,9,0,-3,8,4,
CCOc1ccccc1CN1CCN(CC2=Cc3cc(OC)ccc3OC2)CC1CCO (stereo not given),0,-40,-6,-2,-2,nt,nt,
COC(=O)c1cc2c(=O)c3ccccc3oc2nc1/C=C/N(C)C,nt,18,nt,nt,nt,nt,nt,
N#Cc1nc(/C=C/c2ccccc2)oc1NCCCN1CCOCC1,33*,-31,4,5,-5,3,0,
CC(C)=CCc1c2c(c3occ(-c4ccc(O)cc4)c(=O)c3c1O)C=CC(C)(C)O2,35*,18,2,5,-3,9,2,
COc1ccc(-c2cc(C(=O)NC(C)c3ccccn3)c3ccccc3n2)cc1OC (stereo not given),0,nt,nt,nt,-3,nt,nt,
Cc1cc(=O)oc(C)c1C(=O)OCC(=O)c1ccc(Cl)cc1,36*,8,-1,0,-1,-6,-10,
COc1cccc2c1C(=O)c1c(O)c3c(c(O)c1C2=O)C[C@@](O)(C(=O)CO)C[C@@H]3O[C@H]1C[C@H](N)[C@H](O)[C@H](C)O1,78*,8,25,-15,-3,98*,-8,
Cc1ccc(-c2nnc(N3CCOCC3)c3ccccc23)cc1S(N)(=O)=O,3,nt,-5,17,3,nt,nt,
CC(C)C(=O)Nc1ccc(C(=O)c2ccccc2)cc1,-2,-7,7,1,-75,nt,nt,PP1 confirm=-1;PP5 inh counter=-3
O=c1cc(CN2CCCc3ccccc32)nc2sccn12,10,-9,12,2,1,nt,nt,
CC(/C=C1\SC(=S)N(CCC(=O)Nc2ccccc2O)C1=O)=C\c1ccccc1,4,3,12,7,14,nt,nt,
COc1ccc(-c2nc(N)n(C(=O)c3cccs3)n2)cc1,79*,-18,10,3,-3,-6,-10,
Cc1ccc(NC(=O)C2CC2C)cc1S(=O)(=O)N1CCOCC1 (stereo not given),2,nt,4,0,-3,nt,nt,
O=C(CSc1nnc(-c2ccc(O)cc2)n1Cc1ccco1)c1ccccc1,8,3,-3,6,3,nt,nt,
Cc1cc(C(=O)COC(=O)CC2Sc3ccccc3NC2=O)c(C)n1-c1ccccc1 (stereo not given),9,13,1,30,23*,nt,nt,PP1 confirm=9;PP5 inh counter=-2
O=C(CSc1ccc(F)cc1)NC(=O)NCc1ccccc1,-20,-2,2,-4,-2,nt,nt,
CC(=O)c1cccc(NC(=O)NNC(=O)c2ccc3ccccc3c2)c1,76*,-1,10,6,-4,-10,-5,
SMILES,ZTA counter,NS3 helicase inh,EBNA-1 inh,HCV core dimer,PP1 inh,Zta DNA confirm,EBNA1 counter,others
C/C=C(\C)C(=O)Nc1cccc(C2=NOC3(C2)C[C@@H](C(N)=O)N(C(=O)c2ccccc2C(=O)c2ccccc2)C3)c1 (stereo not given in full),-6,nt,-2,6,-3,nt,nt,
CC(C)c1nnc(NC(=O)CCC(=O)NC2CCCCCC2)s1,8,-3,4,2,-1,nt,nt,
Nc1c(C(=O)NCc2ccc(F)cc2)c2nc3ccccc3nc2n1CCCN1CCOCC1,66*,-20,7,-1,7,11,1,
O=C(COc1ccccc1)Nc1nnc(-c2ccc3c(c2)CCCC3)o1,3,2,6,6,26*,nt,nt,PP1 confirm=27*;PP5 inh counter=2
Cc1ccccc1CC1SC(N)=NC1=O (stereo not given),-24,22,-5,-6,7,nt,nt,
CC(=O)Nc1ccc(S(=O)(=O)NCc2cc(=O)n(C)c(=O)n2C)cc1,3,2,6,0,0,nt,nt,
Cc1ccc(CN2CCN(/N=C/c3cc(Br)ccc3O)CC2)cc1,-12,-5,-5,-2,35*,nt,nt,PP1 confirm=-4;PP5 inh counter=-7
COc1ccc(/C=C2\SC(=O)N(CC(=O)NNC(=O)c3ccccc3O)C2=O)cc1,-8,7,54*,-1,18*,nt,nt,EBNA-1 confirm=7;ZTA counter trip=8;PP1 confirm=23*;PP5 inh counter=-5
O=C1N=C(N2CCN(c3ccccc3)CC2)S/C1=C\c1ccco1,-19,17,7,23,-1,nt,nt,
COc1ccc(NC(=O)CN(C)C(=O)c2cc(-c3ccc(OC)cc3)nc3ccccc23)cc1,3,nt,31*,5,2,nt,nt,EBNA-1 confirm=0;ZTA counter trip=-3
CCOc1cc(/C=C\c2[nH]c(=O)[nH]c(=O)c2[N+](=O)[O-])ccc1OC(C)CC (stereo not given),39*,5,9,12,6,43*,-2,
